# Source: ChEMBL document CHEMBL1152651, “In vivo and in vitro anti-leishmanial activities of 4-nitro-N-pyrimidin- and N-pyrazin-2-ylbenzenesulfonamides, and N2-(4-nitrophenyl)-N1-propylglycinamide” (Bioorg Med Chem, 2009)
# Activity calls are given as the source filed them. No cut-off for these calls is given here.
# Tests used:
# [1] = system: Leishmania infantum; assay: Antileishmanial activity against Leishmania infantum MCAN/ES/92/BCN 83 promastigotes at 100 ug/ml after 48 hrs by resazurin method; format: functional; conditions: for inhibition of growth at 100 µg/mL: MCAN/ES/92/BCN 83, 48 h, read-out: GI
# Method in brief: (§1)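 L. infantum MCAN/ES/92/BCN 83 promastigotes (Schneider's medium, 20% heat-inactivated FBS, 26 °C), 2.5 × 10^5 per well. Compounds in DMSO were first screened at 1, 10, 100 µg/mL, then 252 to 1.9 µM for active ones. After 48 h at 26 °C, resazurin was added and fluorescence read (ex 535/em 590 nm) for % growth inhibition. Triplicates; IC50 by least-squares linear regression.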
# [2] = system: Leishmania infantum; assay: Antileishmanial activity against Leishmania infantum MCAN/ES/92/BCN 83 promastigotes after 48 hrs by resazurin method; format: functional, organism-based; method in brief: as §1
# [3] = system: J774; assay: Cytotoxicity against mouse J774 cells after 24 hrs by resazurin reduction test; format: cell-based
# Method in brief: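 J774 murine macrophages (RPMI 1640, 10% FBS, 37 °C, 5% CO2), 5 × 10^4 cells/well, adhered 24 h. Then exposed to compounds for 24 h. Resazurin added for 3 h; fluorescence read at ex 535/em 590 nm, background subtracted. Each concentration assayed three times.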
# [4] = system: Calf thymus DNA; assay: Binding affinity to calf thymus DNA assessed as increase in DNA viscosity at 1 to 30 uM by viscometer; format: nucleic-acid assay; conditions: Bos taurus
# Method in brief: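 Ubbelohde viscometer at 25.0 or 37.0 °C. Compounds in DMF/cacodylate buffer (pH 6) 2:10 added to 50 µM CT-DNA in cacodylate buffer; final 1–30 µM. Flow times in triplicate, η = t − t0. Plotted as (η/η0)^1/3 versus the compound/DNA ratio.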
# [5] = system: Mus musculus; assay: Toxicity in BALB/c mouse assessed as reduction hair loss at 5 mg/kg, ip once daily; conditions: in vivo
# [6] = system: Leishmania infantum; assay: Antileishmanial activity against Leishmania infantum MCAN/ES/92/BCN 83 promastigotes-infected in BALB/c mouse assessed as reduction of parasite burden in spleen at 5 mg/kg, ip once daily for 10 days by limit dilution assay relative to control; design: scale not given: the % may be the effect or the level left; conditions: route intraperitoneal
# [7] = system: Nucleic Acid; assay: Induction of Cu2+-dependent DNA cleavage in Escherichia coli pUC18 DNA assessed as degradation of super coiled form at 15 to 30 uM after 60 mins by agarose gel electrophoresis in presence of cupric chloride; format: nucleic-acid assay
# Method in brief: (§2)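 pUC18 plasmid in 0.1 M cacodylate pH 6.0 with CuCl2 + compound (1:1) at 15–45 µM final, plus ascorbate (50-fold excess over Cu(II)). 1 h at 37 °C. Supercoiled, circular and linear forms resolved on 0.8% agarose/0.5× TBE gel with ethidium bromide, 80 V, about 2 h.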
# [8] = system: Nucleic Acid; assay: Induction of Cu2+-dependent DNA cleavage in Escherichia coli pUC18 DNA assessed as degradation of super coiled form at 45 uM after 60 mins by agarose gel electrophoresis in presence of cupric chloride; format: nucleic-acid assay; method in brief: as §2
# [9] = system: Nucleic Acid; assay: Induction of supercoiled Escherichia coli pUC18 DNA cleavage at 6 to 60 uM after 60 mins by agarose gel electrophoresis; format: nucleic-acid assay
# Method in brief: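 Supercoiled pUC18 plasmid in 0.1 M cacodylate buffer pH 6.0 with compound at 6–60 µM final, 1 h at 37 °C. Analysed by 0.8% agarose gel in 0.5× TBE with ethidium bromide, 80 V, about 2 h.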
# [10] = system: Mus musculus; assay: Toxicity in BALB/c mouse assessed as reduction in body weight at 5 mg/kg, ip once daily; conditions: in vivo
# [11] = system: Leishmania infantum; assay: Antileishmanial activity against Leishmania infantum MCAN/ES/92/BCN 83 promastigotes-infected in BALB/c mouse assessed as reduction of parasite burden in liver at 5 mg/kg, ip once daily for 10 days by limit dilution assay relative to control; design: scale not given: the % may be the effect or the level left; conditions: route intraperitoneal
# [12] = system: Calf thymus DNA; assay: Binding affinity to calf thymus DNA assessed as melting temperature (Rvb Tm = 53.8 degC); format: nucleic-acid assay; conditions: Bos taurus
# [13] = Leishmania infantum, MCAN/ES/92/BCN 83, 48 h, read-out: IC50
# [14] = Mus musculus, J774, 24 h, read-out: IC50
SMILES,inhibition of growth at 100 µg/mL [1],"IC50 [2, 13]",also measured
O=S(=O)(Nc1ccc2c(c1)CCC2)c1ccc(Cl)cc1,49.9%,> 256 µM,–
O=S(=O)(Nc1cnccn1)c1ccccc1,37%,> 256 µM,–
O=S(=O)(Nc1ncccn1)c1ccccc1,20.3%,> 256 µM,–
Cc1cnc(NS(=O)(=O)c2ccc(Cl)cc2)s1,74.5%,> 256 µM,–
O=S(=O)(Nc1ncccn1)c1ccc(F)cc1,–,–,growth inhibition (GI) [1]: inactive; IC50 [2]: Not Active; IC50 ([3]; j774): Not Active
O=S(=O)(Nc1cnccn1)c1ccc(Cl)cc1,25.3%,> 256 µM,–
O=[N+]([O-])c1ccc(S(=O)(=O)Nc2ccccn2)cc1,39.3%,> 256 µM,–
O=[N+]([O-])c1ccccc1S(=O)(=O)Nc1ncccn1,40.6%,> 256 µM,–
Cc1cc(NS(=O)(=O)c2ccccc2)no1,17.9%,> 256 µM,–
Cc1csc(NS(=O)(=O)c2ccc([N+](=O)[O-])cc2)n1,55.6%,> 256 µM,–
O=[N+]([O-])c1ccc(S(=O)(=O)Nc2ccc3c(c2)CCC3)cc1,91.9%,< 1 µM,"IC50 [3, 14]: 61 µM"
Cc1cc(NS(=O)(=O)c2ccc(Cl)cc2)no1,15.7%,> 256 µM,–
Nc1ccc(S(=O)(=O)Nc2ncccn2)cc1 [SULFADIAZINE],–,–,growth inhibition (GI) [1]: inactive; IC50 [2]: Not Active; IC50 ([3]; j774): Not Active
O=[N+]([O-])c1ccc(S(=O)(=O)Nc2ccc3[nH]ncc3c2)cc1,88.2%,14.5 µM,"IC50 [3, 14]: > 256 µM"
COc1ccc(S(=O)(=O)Nc2ncccn2)cc1,29.6%,> 256 µM,–
Cc1cnc(NS(=O)(=O)c2ccc([N+](=O)[O-])cc2)s1,36.7%,> 256 µM,–
O=[N+]([O-])c1cccc(S(=O)(=O)Nc2ncccn2)c1,–,–,growth inhibition (GI) [1]: inactive; IC50 [2]: Not Active; IC50 ([3]; j774): Not Active

SMILES,inhibition of growth at 100 µg/mL [1],"IC50 [2, 13]",also measured
Cc1cnc(NS(=O)(=O)c2ccccc2)s1,69%,> 256 µM,–
O=S(=O)(Nc1nccs1)c1ccc(Cl)cc1,65%,> 256 µM,–
Cc1cc(NS(=O)(=O)c2ccc([N+](=O)[O-])cc2)n[nH]1,71.5%,164 µM,"IC50 [3, 14]: > 256 µM"
O=[N+]([O-])c1ccc(S(=O)(=O)Nc2ncccn2)cc1,92.7%,100 µM,"Activity [4]: inactive; Activity [5]: Non-toxic; Activity [6]: 99.82%; Activity [7]: inactive; Activity [8]: Active; Activity [9]: inactive; Activity [10]: Non-toxic; IC50 [3, 14]: > 256 µM; Activity [11]: 97.58%; Tm [12]: 54.2 °C"
O=[N+]([O-])c1ccc(S(=O)(=O)Nc2ccncc2)cc1,46.3%,> 256 µM,–
Cc1cc(NS(=O)(=O)c2ccc([N+](=O)[O-])cc2)no1,85.6%,126 µM,"IC50 [3, 14]: > 256 µM"
O=[N+]([O-])c1ccc(S(=O)(=O)Nc2nccs2)cc1 [PARA-NITROSULFATHIAZOLE],58.6%,> 256 µM,–
Cc1cc(C)nc(NS(=O)(=O)c2ccc(Cl)cc2)n1,71.5%,224 µM,"IC50 [3, 14]: > 256 µM"
O=S(=O)(Nc1ncccn1)c1ccc(Br)cc1,–,–,growth inhibition (GI) [1]: inactive; IC50 [2]: Not Active; IC50 ([3]; j774): Not Active
O=S(=O)(Nc1ncccn1)c1ccc(Cl)cc1,–,–,growth inhibition (GI) [1]: inactive; IC50 [2]: Not Active; IC50 ([3]; j774): Not Active
O=S(=O)(Nc1ccc2c(c1)CCC2)c1ccccc1,45.3%,> 256 µM,–
O=[N+]([O-])c1ccc(S(=O)(=O)Nc2cnccn2)cc1,90.8%,66.2 µM,"Activity [5]: Non-toxic; Activity [6]: 99.44%; Activity [10]: Non-toxic; IC50 [3, 14]: > 256 µM; Activity [11]: 99.28%"
Cc1cc(C)nc(NS(=O)(=O)c2ccc([N+](=O)[O-])cc2)n1,33.3%,> 256 µM,–
O=[N+]([O-])c1ccc(S(=O)(=O)Nc2cccnc2)cc1,35.7%,> 256 µM,–
CS(=O)(=O)Nc1ncccn1,–,–,growth inhibition (GI) [1]: inactive; IC50 [2]: Not Active; IC50 ([3]; j774): Not Active
CCCNC(=O)CNc1ccc([N+](=O)[O-])cc1,85%,156 µM,"Activity [4]: inactive; Activity [5]: Non-toxic; Activity [6]: 99.89%; Activity [7]: inactive; Activity [8]: Active; Activity [9]: inactive; Activity [10]: Non-toxic; IC50 [3, 14]: > 256 µM; Activity [11]: 97.95%; Tm [12]: 54 °C"
